Assay outcomes deposited in PubChem by several laboratories.
The list is not random: actives were taken first. Their share in the collection is about 1.7%.
Pemphigus Ab inh: inhibitors of pemphigus antibody binding to human desmoglein-3; P32926; DSG3-coupled beads, scFv-anti-DSG3-GFP binding, flow cytometry; hits give low values; binding (percent of control), % at 10 µM; 0.48% of 310,000 active;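 active = binding more than 3 SD below its plate's average and above zero; inconclusive = below that plate limit but binding exactly zero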;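 also: hits lower antibody fragment binding to DSG3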
STEP inh: blocks human striatal-enriched tyrosine phosphatase; P54829; 0.25% of 360,000 active; recombinant STEP, OMFP fluorogenic substrate, fluorescence; inhibition, % at 20 µM; AID 588621;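 active = inhibition at 20 µM, scaled per plate between control wells, above about 37%, limit read from the data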
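System: STEP (striatal-enriched tyrosine phosphatase) enzyme, cell-free; medium: Bis-Tris pH 6.0 buffer with DTT, detergent; dosing: 20 µM, 1% DMSO; times: reaction 20 min, ambient temperature; detection: fluorescence, 480/540 nm; read-out basis: normalized % inhibition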
LMPTP inh: blocks human LMPTP phosphatase | P24666 | recombinant LMPTP-A, OMFP fluorogenic substrate, fluorescence intensity | inhibition, % at 20 µM | 0.22% of 360,000 active;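 active = compounds that cut the enzyme signal by at least half of the control window in the single-dose screen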
Target sequence (P24666 whole entry, looked up): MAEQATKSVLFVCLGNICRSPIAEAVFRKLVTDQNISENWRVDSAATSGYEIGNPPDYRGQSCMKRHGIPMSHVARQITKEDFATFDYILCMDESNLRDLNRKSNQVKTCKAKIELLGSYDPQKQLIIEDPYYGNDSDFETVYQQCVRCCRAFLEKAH
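Test system – LMPTP-A phosphatase enzyme · Quantity – 0.625 nM LMPTP-A final · Reagent – OMFP substrate, 400 µM final · Dosing – one test concentration per compound, 20 µM, with 3% DMSO overall · Timing – 50 min enzyme reaction at room temperature, protected from light · Detection – fluorescence intensity · Controls – substrate-only low control, DMSO enzyme-plus-substrate high control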
SUMO1-SIM PPI: modulators of human SUMO1-mediated protein-protein interactions; 0.33% of 360,000 active; SUMO1 binding to a labelled peptide, TR-FRET, 1 h; inhibition, % at 20 µM; P63165; in the data active = inhibition above about 37%
Target sequence (P63165 whole entry, looked up): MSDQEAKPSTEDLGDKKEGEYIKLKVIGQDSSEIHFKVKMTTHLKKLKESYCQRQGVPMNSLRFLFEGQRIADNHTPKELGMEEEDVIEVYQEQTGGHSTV
Scp1 inh: Scp-1 (human) phosphatase inhibition | Q9GZU7 | Recombinant Scp1, phosphopeptide, malachite green phosphate absorbance | inhibition, % at 20 µM | 0.88% of 340,000 active;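 active = inhibition above about 50% at 20 µM, limit read from the data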
Target sequence (Q9GZU7 76-261 limits assumed): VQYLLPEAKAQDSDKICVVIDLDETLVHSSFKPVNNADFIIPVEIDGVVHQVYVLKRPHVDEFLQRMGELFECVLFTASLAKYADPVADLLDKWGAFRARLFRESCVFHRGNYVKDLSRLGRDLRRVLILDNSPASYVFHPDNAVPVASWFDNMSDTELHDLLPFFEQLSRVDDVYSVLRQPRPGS
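System: SCP-1 catalytic domain; Reagent: Phospho 17-mer peptide substrate; Doses: one concentration, 20 µM, with 1.0% DMSO; Incubation: 45 min room-temperature reaction, 5 min colour, 30 min stabiliser; Signal: Phosphate-binding colour reagent, absorbance read at 630 nm.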
STEP inh conf: confirmation of human STEP phosphatase inhibitors; shares compounds with STEP inh; recombinant STEP, OMFP fluorogenic substrate, fluorescence; inhibition, % at 20 µM; 32% of 520 active; call rule not given here
Each line names hits and unclear results; the compound was inactive in the other large screens (follow-up assays come after a bar, where shown).

O=C(CCC(=O)NCCCc1ccccc1)NCCCc1ccccc1	STEP inh 119.3 | STEP inh conf inactive
CSc1ccccc1NC(=O)CN(C)C(=O)c1cccc(S(=O)(=O)N(C)C)c1	STEP inh 49.4 | STEP inh conf inactive
COc1ccc(/C=C(\C#N)C(=O)OCC(=O)NCc2ccccc2)cc1	none
Cn1cc(CN2CCC(C(=O)NC(c3ccc(-c4ccccc4)cc3)c3cnccn3)CC2)c2ccccc21 (stereo not given)	none (no result: Pemphigus Ab inh, Scp1 inh)
O=c1ccn(-c2ccccc2)[nH]1	none
COc1ccc(OC)c(C(=O)c2ccccn2)c1	STEP inh 94.7 | STEP inh conf inactive
O=C(NN=Cc1ccccc1O)c1cccc([N+](=O)[O-])c1	STEP inh 59.3, LMPTP inh 81.8, Scp1 inh 96.7 | STEP inh conf 100.3
CC1(C)CC(=O)C(C=NCC2CCN(C(=O)Cc3ccccc3)CC2)=C(O)C1	STEP inh 47.5, SUMO1-SIM PPI 69.9 (no result: Pemphigus Ab inh) | STEP inh conf inactive
NC1=NC[C@H](Cc2ccccc2)N1CCc1cccc(F)c1	STEP inh 70.4, SUMO1-SIM PPI 73.9 | STEP inh conf inactive
CC(NC(=S)NC1CCCCC1)c1ccc(C(C)(C)C)cc1 (stereo not given)	none (no result: Pemphigus Ab inh)
C/C(CC(=O)Nc1ccc2c(c1)OCCO2)=N\NC(=O)COc1ccccc1C	STEP inh 50.0 | STEP inh conf inactive
O=C(Nc1ccc(Cc2nc3ccccc3s2)cc1)c1ccncc1	none (no result: Pemphigus Ab inh)
Cc1ccc(S(=O)(=O)Nc2cccnc2)c(C)c1C	none
CN1CCc2c(sc(/N=C/c3c[nH]c4ccccc34)c2C(N)=O)C1	STEP inh 50.7, LMPTP inh 67.3, SUMO1-SIM PPI 91.7 | STEP inh conf inactive
CC(C)NC(=O)N(C)C[C@@H]1OCc2cn(nn2)CCCC(=O)N([C@H](C)CO)C[C@H]1C	none (no result: Scp1 inh)
O=C(NCCCNC(=O)c1cnccn1)c1ccc(Br)cc1	STEP inh 59.4 | STEP inh conf inactive
Cc1cc(C(=O)N/N=C/c2ccc(-c3cccc(Br)c3)o2)n[nH]1	none
CCCCN1CC(N2CCN(C3CCN(C)CC3)CC2)CS1(=O)=O (stereo not given)	none (no result: Pemphigus Ab inh, Scp1 inh)
O=c1[nH]c(CSc2nnc(-c3cccnc3)n2C2CCCCC2)nc2ccccc12	none
N#Cc1cc2cc3c(cc2nc1Cl)OCCO3	STEP inh 48.8 (no result: Scp1 inh) | STEP inh conf inactive
O=C(Cn1c2ccccc2c(=O)c2ccccc21)N/N=C/c1cc([N+](=O)[O-])ccc1N1CCCCCC1	STEP inh 89.3, LMPTP inh 65.7, Scp1 inh 86.6 | STEP inh conf inactive
CCOC(=O)c1c(CN2CCNCC2)nc2ccc(Cl)cc2c1-c1ccccc1	none (no result: Pemphigus Ab inh)
O=C(NCCc1ccco1)C(=O)NCC1OCCCN1S(=O)(=O)c1cc(F)ccc1F (stereo not given)	none
O=C(O)c1ccc(NC(=O)c2ccccc2NC(=O)c2cccc(F)c2)cc1	STEP inh 67.7 | STEP inh conf inactive
COc1ccc(-c2ccc(NC(=O)c3ccc(Br)o3)cc2)nn1	STEP inh 42.3, LMPTP inh 53.8 | STEP inh conf 33.4
CS(=O)(=O)c1ccc2nc(NC(=O)c3cc4ccccc4o3)sc2c1	none
COc1ccccc1NC(=O)CCS(=O)(=O)c1ccc2c(c1)NC(=O)C(C)S2 (stereo not given)	Pemphigus Ab inh inconclusive, STEP inh 61.6 | STEP inh conf inactive
O=C(N/N=C/c1ccccn1)c1ccc(Br)cc1	STEP inh 72.5 | STEP inh conf inactive
O=C(N/N=C/c1ccc(F)cc1)c1ccc(Br)cc1	none
O=C(NCC(=O)N1CCC(Cc2ccccc2)CC1)c1ccc(Cl)cc1	none
Cn1cc(P(=O)(N2CCOCC2)N2CCOCC2)cc1P(=S)(N1CCOCC1)N1CCOCC1	STEP inh 61.7 | STEP inh conf inactive
Cc1ccnc(NC(=O)c2cccc(S(=O)(=O)N3CCCC3)c2)c1	none
COc1cc2c(cc1OC)C(C(=O)O)C(c1ccc(C)o1)N(C)C2=O (stereo not given)	STEP inh 56.2 | STEP inh conf inactive
c1ccc(OCCNc2nc(NCC3CC3)nc3cc(-c4ccccc4)sc23)cc1	STEP inh 43.0 (no result: Pemphigus Ab inh, Scp1 inh) | STEP inh conf inactive
FC(F)(F)Oc1ccc(NC(=S)NCCCN2CCOCC2)cc1	STEP inh 41.2 | STEP inh conf inactive
O=C(Cn1c(COc2ccccc2)nc2ccccc21)Nc1cccc(Cl)c1	none (no result: Pemphigus Ab inh)
CC1(C)CC(NC(=S)Nc2ccc(S(N)(=O)=O)cc2)CC(C)(C)N1	STEP inh 62.9 | STEP inh conf inactive
CCCCCOC(=O)c1ccc(NC(=O)c2cccc(NC(=O)c3ccccc3C(=O)O)c2)cc1	none
CN1CCN(C(=S)C(=O)Nc2ccc(Br)cc2)CC1	STEP inh 94.5 | STEP inh conf 76.9
CN1CCN(C(=S)Nc2ccc(S(N)(=O)=O)cc2)CC1	STEP inh 81.3 | STEP inh conf 38.8
CCN1/C(=C/C=C/C=C/C=C/c2sc3ccccc3[n+]2CC)Sc2ccccc21	none
O=C1COc2ccc(C(=O)COC(=O)c3ccc(Cl)cc3[N+](=O)[O-])cc2N1	none
Cc1ccc2ncccc2c1	none
O=C1NC(=Nc2cccnc2)S/C1=C\c1cccc(F)c1	STEP inh 57.0 | STEP inh conf inactive
N#CNc1nc(O)cc(=O)[nH]1	STEP inh 97.8, LMPTP inh 86.7 | STEP inh conf 63.4
CC(/C=C/c1ccco1)=N/NC(=O)c1ccc(C)nc1	none (no result: Pemphigus Ab inh)
O=C(Nc1ccc(C(=O)N2CCCCC2)cc1)c1cccs1	STEP inh 67.8 | STEP inh conf inactive
CC(C)Cc1nnc(NC(=O)c2ccc3c(=O)n4c(nc3c2)CCC4)s1	none
CCN(CC)S(=O)(=O)c1ccc2oc(C(=O)NCc3ccc(C)cc3)c(C)c2c1	STEP inh 60.7 | STEP inh conf inactive
CC1Sc2ccc(S(=O)(=O)NCCc3ccc(Cl)cc3)cc2NC1=O (stereo not given)	none
COc1ccc2nc(NC(=O)Cn3cnc4ccccc4c3=O)sc2c1	none
Cc1ccc2nc(NC(=O)c3ccc(S(=O)(=O)N4CCCc5ccccc54)cc3)sc2c1	STEP inh 121.1 | STEP inh conf inactive
CCOc1ccccc1-c1noc(CCC(=O)NC2CCCCC2)n1	STEP inh 91.8 | STEP inh conf inactive
CC(C)Sc1nc(-c2ccccc2)cc(=O)[nH]1	none
CN(CC(=O)NCCc1ccccc1)Cc1ccco1	none (no result: Pemphigus Ab inh)
C[C@@H]1CN([C@H](C)CO)C(=O)c2cc(Br)cnc2O[C@@H]1CN(C)C(=O)NC1CCCC1	none (no result: Scp1 inh)
CCN1CCN(c2cc(C)c3cc(NC(=S)N4CCN(c5ccccc5)CC4)ccc3n2)CC1	none
COc1ccc(S(=O)(=O)Nc2noc3ccccc23)cc1	STEP inh 84.4 | STEP inh conf inactive
C/C(=N\NC(=O)c1cc(-c2cccc([N+](=O)[O-])c2)n[nH]1)c1ccc(F)cc1	none
